Results from ChEMBL document CHEMBL1944514, “Fluorescence detection of single nucleotide polymorphisms using nucleic acid probe containing tricyclic base-linked acyclonucleoside” (Bioorg Med Chem Lett, 2012).
Active and inactive are the calls of the source. No cut-off for these calls is given here.

Legend:
Format in all cases: nucleic-acid assay
Nucleic Acid [1] = test: Binding affinity to 3'-r(CUUCCAGUUUCAUAGAGA)-5' RNA assessed as fluorescence quenching by spectrophotometry
Nucleic Acid [2] = test: Binding affinity to 3'-r(CUUCCAGUUGCAUAGAGA)-5' RNA assessed as change in melting temperature by spectrophotometry
Nucleic Acid [3] = test: Binding affinity to 3'-r(CUUCCAGUUACAUAGAGA)-5' RNA assessed as fluorescence quenching by spectrophotometry
Nucleic Acid [4] = test: Binding affinity to 3'-r(CUUCCAGUUACAUAGAGA)-5' RNA assessed as change in melting temperature by spectrophotometry
Nucleic Acid [5] = test: Binding affinity to 3'-r(CUUCCAGUUCCAUAGAGA)-5' RNA assessed as fluorescence quenching by spectrophotometry
Nucleic Acid [6] = test: Binding affinity to 3'-r(CUUCCAGUUGCAUAGAGA)-5' RNA assessed as fluorescence quenching by spectrophotometry
Nucleic Acid [7] = test: Binding affinity to 3'-r(CUUCCAGUUUCAUAGAGA)-5' RNA assessed as change in melting temperature by spectrophotometry
Nucleic Acid [8] = test: Binding affinity to 3'-r(CUUCCAGUUACAUAGAGA)-5' RNA assessed as fluorescence quenching measured post UV-irradiation by visual analysis
Summary of the method: (§1)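 Solutions of the N-containing probe/RNA target duplex in Tm buffer were irradiated with a handheld UV lamp at 254, 302 or 365 nm. The emitted colour was judged by eye from photographs.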

Nucleic Acid [9] = test: Binding affinity to 3'-r(CUUCCAGUUUCAUAGAGA)-5' RNA assessed as fluorescence quenching measured post UV-irradiation by visual analysis; summary of the method: as §1
Nucleic Acid [10] = test: Binding affinity to 3'-r(CUUCCAGUUCCAUAGAGA)-5' RNA assessed as change in melting temperature by spectrophotometry

Cc1cn([C@H]2C[C@H](OP(=O)(O)OC[C@H]3O[C@@H](n4ccc(N)nc4=O)C[C@@H]3OP(=O)(O)OC[C@H]3O[C@@H](n4cnc5c(N)ncnc54)C[C@@H]3OP(=O)(O)OC[C@H]3O[C@@H](n4cnc5c(N)ncnc54)C[C@@H]3OP(=O)(O)OC[C@H]3O[C@@H](n4cc(C)c(=O)[nH]c4=O)C[C@@H]3OP(=O)(O)OC[C@H](Cn3cnc4cc5c(N)nc(N)nc5nc43)OP(=O)(O)OC[C@H]3O[C@@H](n4cnc5c(=O)[nH]c(N)nc54)C[C@@H]3OP(=O)(O)CC[C@H]3O[C@@H](n4cc(C)c(=O)[nH]c4=O)C[C@@H]3OP(=O)(O)OC[C@H]3O[C@@H](n4cnc5c(N)ncnc54)C[C@@H]3OP(=O)(O)OC[C@H]3O[C@@H](n4cc(C)c(=O)[nH]c4=O)C[C@@H]3OP(=O)(O)OC[C@H]3O[C@@H](n4ccc(N)nc4=O)C[C@@H]3OP(=O)(O)OC[C@H]3O[C@@H](n4cc(C)c(=O)[nH]c4=O)C[C@@H]3OP(=O)(O)OC[C@H]3O[C@@H](n4ccc(N)nc4=O)C[C@@H]3OP(=O)(O)OC[C@H]3O[C@@H](n4cc(C)c(=O)[nH]c4=O)C[C@@H]3O)[C@@H](COP(=O)(O)O[C@H]3C[C@H](n4cnc5c(=O)[nH]c(N)nc54)O[C@@H]3COP(=O)(O)O[C@H]3C[C@H](n4cnc5c(=O)[nH]c(N)nc54)O[C@@H]3COP(=O)(O)O[C@H]3C[C@H](n4cnc5c(N)ncnc54)O[C@@H]3COP(=O)(O)O[C@H]3C[C@H](n4cnc5c(N)ncnc54)O[C@@H]3COP(=O)(O)O[C@H]3C[C@H](n4cnc5c(=O)[nH]c(N)nc54)O[C@@H]3CO)O2)c(=O)nc1N
Activity (Nucleic Acid [1]): Active | ΔTm (Nucleic Acid [2]): -0.9 °C | Activity (Nucleic Acid [3]): inactive | Activity (Nucleic Acid [4]): inactive | Activity (Nucleic Acid [5]): Active | Activity (Nucleic Acid [6]): Active | ΔTm (Nucleic Acid [7]): 1 °C | Activity (Nucleic Acid [8]): inactive | Activity (Nucleic Acid [9]): Active | ΔTm (Nucleic Acid [10]): -0.8 °C

Cc1cn([C@H]2C[C@H](OP(=O)(O)OC[C@H]3O[C@@H](n4ccc(N)nc4=O)C[C@@H]3OP(=O)(O)OC[C@H]3O[C@@H](n4cnc5c(N)ncnc54)C[C@@H]3OP(=O)(O)OC[C@H]3O[C@@H](n4cnc5c(N)ncnc54)C[C@@H]3OP(=O)(O)OC[C@H]3O[C@@H](n4cnc5c(N)ncnc54)C[C@@H]3OP(=O)(O)OC[C@H](Cn3cnc4cc5c(N)nc(N)nc5nc43)OP(=O)(O)OC[C@H]3O[C@@H](n4cnc5c(=O)[nH]c(N)nc54)C[C@@H]3OP(=O)(O)CC[C@H]3O[C@@H](n4cc(C)c(=O)[nH]c4=O)C[C@@H]3OP(=O)(O)OC[C@H]3O[C@@H](n4cnc5c(N)ncnc54)C[C@@H]3OP(=O)(O)OC[C@H]3O[C@@H](n4cc(C)c(=O)[nH]c4=O)C[C@@H]3OP(=O)(O)OC[C@H]3O[C@@H](n4ccc(N)nc4=O)C[C@@H]3OP(=O)(O)OC[C@H]3O[C@@H](n4cc(C)c(=O)[nH]c4=O)C[C@@H]3OP(=O)(O)OC[C@H]3O[C@@H](n4ccc(N)nc4=O)C[C@@H]3OP(=O)(O)OC[C@H]3O[C@@H](n4cc(C)c(=O)[nH]c4=O)C[C@@H]3O)[C@@H](COP(=O)(O)O[C@H]3C[C@H](n4cnc5c(=O)[nH]c(N)nc54)O[C@@H]3COP(=O)(O)O[C@H]3C[C@H](n4cnc5c(=O)[nH]c(N)nc54)O[C@@H]3COP(=O)(O)O[C@H]3C[C@H](n4cnc5c(N)ncnc54)O[C@@H]3COP(=O)(O)O[C@H]3C[C@H](n4cnc5c(N)ncnc54)O[C@@H]3COP(=O)(O)O[C@H]3C[C@H](n4cnc5c(=O)[nH]c(N)nc54)O[C@@H]3CO)O2)c(=O)nc1N
Activity (Nucleic Acid [1]): inactive | ΔTm (Nucleic Acid [2]): -2.1 °C | Activity (Nucleic Acid [3]): Active | ΔTm (Nucleic Acid [4]): -2.3 °C | Activity (Nucleic Acid [5]): Active | Activity (Nucleic Acid [6]): Active | Activity (Nucleic Acid [7]): inactive | ΔTm (Nucleic Acid [10]): -2 °C

Cc1cn([C@H]2C[C@H](OP(=O)(O)OC[C@H]3O[C@@H](n4ccc(N)nc4=O)C[C@@H]3OP(=O)(O)OC[C@H]3O[C@@H](n4cnc5c(N)ncnc54)C[C@@H]3OP(=O)(O)OC[C@H]3O[C@@H](n4cnc5c(N)ncnc54)C[C@@H]3OP(=O)(O)OC[C@H](Cn3cnc4cc5c(N)nc(N)nc5nc43)OP(=O)(O)OC[C@H]3O[C@@H](n4ccc(N)nc4=O)C[C@@H]3OP(=O)(O)OC[C@H]3O[C@@H](n4cnc5c(=O)[nH]c(N)nc54)C[C@@H]3OP(=O)(O)CC[C@H]3O[C@@H](n4cc(C)c(=O)[nH]c4=O)C[C@@H]3OP(=O)(O)OC[C@H]3O[C@@H](n4cnc5c(N)ncnc54)C[C@@H]3OP(=O)(O)OC[C@H]3O[C@@H](n4cc(C)c(=O)[nH]c4=O)C[C@@H]3OP(=O)(O)OC[C@H]3O[C@@H](n4ccc(N)nc4=O)C[C@@H]3OP(=O)(O)OC[C@H]3O[C@@H](n4cc(C)c(=O)[nH]c4=O)C[C@@H]3OP(=O)(O)OC[C@H]3O[C@@H](n4ccc(N)nc4=O)C[C@@H]3OP(=O)(O)OC[C@H]3O[C@@H](n4cc(C)c(=O)[nH]c4=O)C[C@@H]3O)[C@@H](COP(=O)(O)O[C@H]3C[C@H](n4cnc5c(=O)[nH]c(N)nc54)O[C@@H]3COP(=O)(O)O[C@H]3C[C@H](n4cnc5c(=O)[nH]c(N)nc54)O[C@@H]3COP(=O)(O)O[C@H]3C[C@H](n4cnc5c(N)ncnc54)O[C@@H]3COP(=O)(O)O[C@H]3C[C@H](n4cnc5c(N)ncnc54)O[C@@H]3COP(=O)(O)O[C@H]3C[C@H](n4cnc5c(=O)[nH]c(N)nc54)O[C@@H]3CO)O2)c(=O)nc1N
Activity (Nucleic Acid [1]): Active | Activity (Nucleic Acid [2]): inactive | Activity (Nucleic Acid [3]): Active | ΔTm (Nucleic Acid [4]): -6 °C | Activity (Nucleic Acid [5]): Active | Activity (Nucleic Acid [6]): inactive | ΔTm (Nucleic Acid [7]): -5.4 °C | ΔTm (Nucleic Acid [10]): -6.5 °C
